Source: PubChem (several laboratories)
This is a sample that favours compounds with a hit; in the whole collection about 2.4% have one here.
MT stabilizer = stabilizes microtubules in HeLa cells; HeLa tubulin immunostaining HCS, 24 h; share of cells brighter than vehicle mean+2SD; % tubulin-high responders, % at 10 µM; 200,000 tested, 0.83% active; AID 2205;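 active means plate Z-score above 3 for both tubulin-high and condensed-nucleus cell shares, with cell loss under 80%, at 10 µM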;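 further: anti alpha tubulin signal scored within the nucleus-defined area of each cell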
b-catenin transl = beta-catenin nuclear translocation modulation | HeLa beta-catenin nuclear translocation, immunofluorescence imaging | nuclear translocation activity, % at 5 µM | 190,000 tested, 0.3% active | AID 1665;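 active means nuclear translocation activity above 50% at 5 µM, with a well cell count of 50 or more; inconclusive means wells under 50 cells across six images, flagged as toxic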;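 further: per-cell ratio of nuclear to cytoplasmic median beta-catenin stain intensity; plate controls were DMSO negative control for no effect and GSK-3 inhibitor IX positive control for full effect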
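System: Human HeLa cells, endogenous beta-catenin | Compound dosing: 5 µM primary, 0.02–20 µM confirmation | Timing: 24 h compound exposure at 37°C, 5% CO2 | Measured by: Fluorescence imaging of beta-catenin antibody stain plus DAPI | Read-out basis: % activation of per-cell nuclear versus cytoplasmic median beta-catenin signal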
Insulin prom inh = TRM-6 insulin promoter activity inhibition | TRM-6 cells, insulin promoter-eGFP reporter, imaging; reporter expression induced with tamoxifen | AID 1273 | inhibition, % at 2 µM | 130,000 tested, 0.9% active;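 active means inhibition above the mean plus 3 SD, with well images judged a real hit on visual review, cut at about 60% in these data, passing the limit was not always enough; inconclusive means inhibition over the cutoff but images rejected on review; inactive means inhibition not above the cutoff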
HSV replic up = increases HSV replication in cells | HSV replication augmentation in cells, fold increase | maximum fold increase | 220,000 tested, 0.005% active | AID 1956; in the data active means maximum fold increase above about 1.5; inconclusive means no clear call, values can overlap the other calls; tested in PC3 cells
ROMK primary = human ROMK K+ channel modulation, primary screen; Tet-inducible ROMK, thallium flux fluorescence; actives lie on both sides; P48048; B-score at 10 µM; 130,000 tested, 2% active;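 active means signal ratio slope over the read window, or its plate-corrected B-score, at least 3 SD from the plate mean, either direction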;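 further: B-score of the F/F0 ratio slope over 7 to 12 s after thallium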
Target sequence (P48048 whole entry, looked up): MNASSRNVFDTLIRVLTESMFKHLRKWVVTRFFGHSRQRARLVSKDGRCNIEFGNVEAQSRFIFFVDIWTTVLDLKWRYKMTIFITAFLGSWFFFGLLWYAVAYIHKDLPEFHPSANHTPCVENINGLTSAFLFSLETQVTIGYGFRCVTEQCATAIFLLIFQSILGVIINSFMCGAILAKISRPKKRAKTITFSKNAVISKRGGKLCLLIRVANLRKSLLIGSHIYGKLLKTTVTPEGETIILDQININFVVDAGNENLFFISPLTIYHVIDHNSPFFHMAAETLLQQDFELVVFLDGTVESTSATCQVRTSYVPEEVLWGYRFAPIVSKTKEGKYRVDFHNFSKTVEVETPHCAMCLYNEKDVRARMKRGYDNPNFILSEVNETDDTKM
ROMK hit retest = confirmation of human ROMK potassium channel modulators | shares compounds with ROMK primary | ROMK thallium flux, fluorescence ratio; hits give low values | normalized thallium flux (F/F0 slope) at 10 µM | 3,000 tested, 54% active;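 active means Flux at 10 µM at least 3 SD below or above vehicle control mean in one or both replicates; inconclusive means no clear call, values can overlap the other calls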
* = called active by the depositor.

Cc1ccc2nc(NCCO)nc(-c3ccccc3)c2c1 was read as MT stabilizer 15, b-catenin transl 2, Insulin prom inh -44 and ROMK hit retest 0.075.
C1CN(c2nc3nonc3nc2N2C[C@H]3CC[C@H]2C3)CCS1 was read as MT stabilizer 2, b-catenin transl 0, HSV replic up inactive, ROMK primary 1.4* and ROMK hit retest 0.075.
`Cc1ccc(-c2noc(-c3ccno3)n2)cc1` gave b-catenin transl -6 and HSV replic up inactive.
For O=c1[nH]c(CN2CCN(c3ccc([N+](=O)[O-])cc3)CC2)nc2ccsc12 the results were MT stabilizer 1, b-catenin transl 0, Insulin prom inh 40, HSV replic up inactive, ROMK primary -3.5* and ROMK hit retest 0.059*.
`CN(C)CCNS(=O)(=O)c1ccc(N2CCN(c3ccc(F)cc3)CC2)c([N+](=O)[O-])c1` gave MT stabilizer 3, b-catenin transl 4, Insulin prom inh 22, HSV replic up inactive, ROMK primary -4* and ROMK hit retest 0.064*.
For COc1ccc(CC(=O)Nc2cc(Cl)ccc2C(=O)O)cc1 the results were MT stabilizer 3, b-catenin transl 0, Insulin prom inh 50, HSV replic up inactive and ROMK primary -0.14.
`CCN(CC)CCOC(=O)c1ccc(NC(=O)c2ccc(Cl)c(S(=O)(=O)N3CCCCCC3)c2)cc1` gave MT stabilizer 25*, b-catenin transl 5, Insulin prom inh 36, ROMK primary -0.76 and ROMK hit retest 0.078.
For CCCc1nnc(N2C(=O)c3cccc4cccc(c34)C2=O)s1 the results were MT stabilizer 1, b-catenin transl 1, Insulin prom inh -47, HSV replic up inactive, ROMK primary 2.3* and ROMK hit retest 0.08.
`O=C(O)C1CN(C(=O)c2cccc(Br)c2)C1` gave MT stabilizer 2, b-catenin transl -1, HSV replic up inactive and ROMK primary -0.38.
CCN1C(=O)c2cccc3c(S(=O)(=O)Nc4ccccc4OC)ccc1c23 was read as MT stabilizer 6, b-catenin transl -1, Insulin prom inh -109 and ROMK hit retest 0.062*.
CN(C)C(CNC(=O)c1cccc(OC(F)F)c1)c1ccco1 (stereo unspecified) was read as MT stabilizer 4, Insulin prom inh -24, HSV replic up inactive, ROMK primary 1.1* and ROMK hit retest 0.088.
`N/C(=N/O)c1ccccc1N1CCC(Cc2ccccc2)CC1` gave MT stabilizer 5, b-catenin transl 2, HSV replic up inactive, ROMK primary -4.5* and ROMK hit retest 0.074.
Screening O=C(N/N=C/C(Br)=C/c1ccccc1)c1cnccn1 returned b-catenin transl -4, HSV replic up inactive and ROMK primary 1.1.
Screening CCN1CCS/C1=C\C=C\C1=[N+](CC)CCS1 returned MT stabilizer 3, b-catenin transl -2, HSV replic up inactive and ROMK hit retest inconclusive.
CC(C(=O)OCC(=O)Nc1cccc(S(=O)(=O)N(C)C)c1)N1C(=O)c2ccccc2C1=O (stereo unspecified) was read as MT stabilizer 4, b-catenin transl 2, HSV replic up inactive and ROMK primary 1.3.
Screening CC(=O)O[C@]1(C(C)=O)CC[C@H]2[C@@H]3C=C(Cl)C4=CC(=O)CC[C@]4(C)[C@H]3CC[C@@]21C returned MT stabilizer 3, b-catenin transl -3, Insulin prom inh -5, HSV replic up inactive and ROMK hit retest 0.075.
Screening CN1CCN(C(CC(=O)Nc2cccc(O)c2)C(=O)O)CC1 (stereo unspecified) returned MT stabilizer 2, b-catenin transl -1, HSV replic up inactive and ROMK primary 0.57.
`Cn1nc(-c2ccccn2)nc2c(=O)n(C)c(=O)nc1-2` gave HSV replic up inactive.
Screening CCN(CC)S(=O)(=O)c1cc(C(=O)Nc2cccnc2Cl)ccc1Cl returned MT stabilizer 5, b-catenin transl 4, HSV replic up inactive and ROMK primary -0.32.
Screening CCC(=O)NC1OC(CO)C(O)C(O)C1O (stereo unspecified) returned MT stabilizer 4, b-catenin transl 0, HSV replic up inactive, ROMK primary -2.4* and ROMK hit retest 0.073.
CCn1c(O)c(/C=N/N=C2CCCCC2)c2cc(C3=NNC(=O)CC3)ccc21 was read as b-catenin transl 3, HSV replic up inactive and ROMK hit retest 0.067*.
For Cc1oc(-c2ccccc2Cl)nc1CN1CCCCC1c1cccnc1 (stereo unspecified) the results were b-catenin transl 1, HSV replic up inactive and ROMK primary -0.97.
Screening Brc1ccc2[nH]c3c(c2c1)CCC3 returned b-catenin transl 0 and HSV replic up inactive.
`CCNC(=S)NNC(=O)c1ccccc1OC(F)F` gave MT stabilizer 2, b-catenin transl 2, Insulin prom inh 15, HSV replic up inactive and ROMK primary 1.6.
CCCN1Cc2cccc(C(=O)N3CCN(c4cc(Cl)ccc4C)CC3)c2C1=O was read as MT stabilizer 2, HSV replic up inactive and ROMK hit retest inconclusive.
For C=CSc1sc(Cl)c(N2CCOCC2)c1[N+](=O)[O-] the results were MT stabilizer 2, b-catenin transl 0, Insulin prom inh 17, HSV replic up inactive and ROMK primary 0.024.
CCCCN(CCCC)CC(O)COc1ccccc1C(=O)Nc1ccccc1 (stereo unspecified) was read as MT stabilizer 2, b-catenin transl 1, HSV replic up inactive, ROMK primary -3.5* and ROMK hit retest 0.053*.
Screening Cc1ccc(CSc2nnc(-c3ccc(NS(=O)(=O)c4ccccc4)cc3)o2)cc1 returned MT stabilizer 3, b-catenin transl 3, Insulin prom inh 20, HSV replic up inactive and ROMK primary 0.24.
For O=C1c2ccccc2S(=O)(=O)N1CC1CC(c2ccccc2)=NO1 (stereo unspecified) the results were MT stabilizer 4, b-catenin transl 0, Insulin prom inh 27, HSV replic up inactive, ROMK primary 2.1* and ROMK hit retest 0.068*.
CC(C)(C)C1C/C(=C/c2ccccn2)C(=O)/C(=C/c2ccccn2)C1 (stereo unspecified) was read as MT stabilizer 52, Insulin prom inh inactive, HSV replic up inactive and ROMK primary -0.93.
`COc1cc(/C=C2\SC(=S)N(NC(=O)c3cccnc3)C2=O)ccc1O` gave b-catenin transl 1, HSV replic up inconclusive, ROMK primary -4.2* and ROMK hit retest 0.058*.
